Columns and labels:
Rattus norvegicus [1] = assay: Mean potassium excretion in rats when compound administered at 2.5 mg/kg po and vehicle dosed at 9.87 umol/kg; type: ADME, organism-based; set-up: dose 2.5 mg/kg, route oral; conditions: in vivo
Procedure, shortened: (§1)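 Male Sprague-Dawley rats (HC/CFY, 175-200 g), no food or water for 18 h before and during the test. Single gavage dose (2.5-160 mg/kg; vehicle 1% carboxymethyl cellulose/0.1% Tween 80, 0.5 mL/100 g bw), then distilled water 2.5 mL/100 g bw po. Individual metabolic cages, 6 h urine. K+ by flame photometry, Cl- colorimetric, as mequiv/6 h/kg bw; unpaired Student t-test vs control.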

Rattus norvegicus [2] = assay: Post dosing time interval of maximum activity; type: functional
Procedure, shortened: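 Interval of peak activity taken from timed urine collections (0-1, 1-2, 2-3, 3-4, 4-6 h) after a single oral dose in water-loaded fasted rats, […]. Urine volume and Na+ excretion followed over time.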

Rattus norvegicus [3] = assay: Mean Chlorine excretion in rats when compound administered at 5 mg/kg po and vehicle dosed at 19.74 umol/kg; type: ADME, organism-based; set-up: dose 5 mg/kg, route oral; conditions: in vivo; procedure, shortened: as §1
Rattus norvegicus [4] = assay: Mean sodium excretion in rats when compound administered at 0 mg/kg po and vehicle dosed at 0 umol/kg; type: ADME, organism-based; set-up: dose 0 mg/kg, route oral; conditions: in vivo
Procedure, shortened: (§2)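 Male Sprague-Dawley rats (HC/CFY, 175-200 g) fasted and water-deprived 18 h before and during the test. Dosed by gavage at 2.5-160 mg/kg in 1% carboxymethyl cellulose/0.1% Tween 80, 0.5 mL/100 g bw. Immediately hydrated with water (2.5 mL/100 g bw, po). Urine collected 6 h in metabolic cages; Na+ and K+ by flame photometry; mean mequiv/6 h/kg bw; nonpaired Student t-test.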

Rattus norvegicus [5] = assay: Mean sodium excretion in rats when compound administered at 2.5 mg/kg po and vehicle dosed at 9.87 umol/kg; type: ADME, organism-based; set-up: dose 2.5 mg/kg, route oral; conditions: in vivo; procedure, shortened: as §2
Rattus norvegicus [6] = assay: Mean Chlorine excretion in rats when compound administered at 0 mg/kg po and vehicle dosed at 0 umol/kg; type: ADME, organism-based; set-up: dose 0 mg/kg, route oral; conditions: in vivo
Rattus norvegicus [7] = assay: Mean urinary output in rats when compound administered at 20 mg/kg po and vehicle dosed at 78.97 umol/kg; type: ADME, organism-based, Urine; set-up: dose 20 mg/kg, route oral; conditions: in vivo
Procedure, shortened: (§3)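 Water-loaded male Sprague-Dawley rats (HC/CFY, 175-200 g) fasted and without water for 18 h. Oral gavage of 2.5-160 mg/kg in 1% CMC with 0.1% Tween 80, then distilled water 2.5 mL/100 g po. Urine collected 6 h in metabolic cages, mean output in mL/6 h/kg bw. Unpaired Student t-test against vehicle; dose-response by linear regression.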

Rattus norvegicus [8] = assay: Mean urinary output in rats when compound administered at 0 mg/kg po and vehicle dosed at 0 umol/kg; type: ADME, organism-based, Urine; set-up: dose 0 mg/kg, route oral; conditions: in vivo; procedure, shortened: as §3
Rattus norvegicus [9] = assay: Urinary sodium 2 hr after the compound was administered 125 mg/kg po in rat; type: ADME, organism-based, Urine; set-up: dose 125 mg/kg, route oral; conditions: in vivo
Procedure, shortened: (§4)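 Onset and duration study in fasted, water-loaded male Sprague-Dawley rats housed two per metabolic cage, six pairs per group. Single oral dose given, then water 2.5 mL/100 g po. Urine volume and sodium (flame photometry) measured over 0-1, 1-2, 2-3, 3-4 and 4-6 h intervals. Mean values compared with vehicle by Student t-test.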

Rattus norvegicus [10] = assay: Mean urinary output in rats when compound administered at 160 mg/kg po and vehicle dosed at 631.76 umol/kg; type: ADME, organism-based, Urine; set-up: dose 160 mg/kg, route oral; conditions: in vivo; procedure, shortened: as §3
Rattus norvegicus [11] = assay: Volume of urine 2 hr after the compound was administered 125 mg/kg po in rat; type: ADME, organism-based; set-up: dose 125 mg/kg, route oral; conditions: in vivo
Procedure, shortened: (§5)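 Onset/duration protocol: male Sprague-Dawley rats (HC/CFY, 175-200 g), food and water withdrawn for 18 h before and during the test. Single gavage dose in 1% carboxymethyl cellulose/0.1% Tween 80 (0.5 mL/100 g bw), then distilled water load (2.5 mL/100 g bw po). Two rats per metabolic cage, six pairs per group. Urine collected at 0-1, 1-2, 2-3, 3-4 and 4-6 h; Na+ by flame photometry. Vehicle controls; nonpaired Student t-test.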

Rattus norvegicus [12] = assay: Mean Chlorine excretion in rats when compound administered at 160 mg/kg po and vehicle dosed at 631.76 umol/kg; type: ADME, organism-based; set-up: dose 160 mg/kg, route oral; conditions: in vivo; procedure, shortened: as §1
Rattus norvegicus [13] = assay: Mean urinary output in rats when compound administered at 2.5 mg/kg po and vehicle dosed at 9.87 umol/kg; type: ADME, organism-based, Urine; set-up: dose 2.5 mg/kg, route oral; conditions: in vivo; procedure, shortened: as §3
Rattus norvegicus [14] = assay: Mean potassium excretion in rats when compound administered at 5 mg/kg po and vehicle dosed at 19.74 umol/kg; type: ADME, organism-based; set-up: dose 5 mg/kg, route oral; conditions: in vivo; procedure, shortened: as §2
Rattus norvegicus [15] = assay: Volume of urine 4 hr after the compound was administered 125 mg/kg po in rat; type: ADME, organism-based; set-up: dose 125 mg/kg, route oral; conditions: in vivo; procedure, shortened: as §5
Rattus norvegicus [16] = assay: Mean Chlorine excretion in rats when compound administered at 80 mg/kg po and vehicle dosed at 315.88 umol/kg; type: ADME, organism-based; set-up: dose 80 mg/kg, route oral; conditions: in vivo; procedure, shortened: as §1
Rattus norvegicus [17] = assay: Urinary sodium 4 hr after the compound was administered 125 mg/kg po in rat; type: ADME, organism-based, Urine; set-up: dose 125 mg/kg, route oral; conditions: in vivo; procedure, shortened: as §4
Rattus norvegicus [18] = assay: Mean sodium excretion in rats when compound administered at 5 mg/kg po and vehicle dosed at 19.74 umol/kg; type: ADME, organism-based; set-up: dose 5 mg/kg, route oral; conditions: in vivo; procedure, shortened: as §2
Rattus norvegicus [19] = assay: Mean urinary output in rats when compound administered at 5 mg/kg po and vehicle dosed at 19.74 umol/kg; type: ADME, organism-based, Urine; set-up: dose 5 mg/kg, route oral; conditions: in vivo; procedure, shortened: as §3
Rattus norvegicus [20] = assay: Mean sodium excretion in rats when compound administered at 10 mg/kg po and vehicle dosed at 39.48 umol/kg; type: ADME, organism-based; set-up: dose 10 mg/kg, route oral; conditions: in vivo; procedure, shortened: as §2
Rattus norvegicus [21] = assay: Mean sodium excretion in rats when compound administered at 20 mg/kg po and vehicle dosed at 78.97 umol/kg; type: ADME, organism-based; set-up: dose 20 mg/kg, route oral; conditions: in vivo; procedure, shortened: as §2
Rattus norvegicus [22] = assay: Mean potassium excretion in rats when compound administered at 10 mg/kg po and vehicle dosed at 39.48 umol/kg; type: ADME, organism-based; set-up: dose 10 mg/kg, route oral; conditions: in vivo; procedure, shortened: as §1
Rattus norvegicus [23] = assay: Mean potassium excretion in rats when compound administered at 0 mg/kg po and vehicle dosed at 0 umol/kg; type: ADME, organism-based; set-up: dose 0 mg/kg, route oral; conditions: in vivo; procedure, shortened: as §1

For `Nc1nc(N)c2nc(-c3ccccc3)c(N)nc2n1`, the K (Rattus norvegicus [1]) was 0.32 m equiv 6hr-1 kg-1 (body weight)-1, the Time (Rattus norvegicus [2]) was 6 h and the Cl- (Rattus norvegicus [3]) was 1.55 m equiv 6hr-1 kg-1 (body weight)-1. For the same compound, the Na (Rattus norvegicus [4]) was 0.58 m equiv 6hr-1 kg-1 (body weight)-1, the Na (Rattus norvegicus [5]) was 1.69 m equiv 6hr-1 kg-1 (body weight)-1 and the Cl- (Rattus norvegicus [6]) was 0.88 m equiv 6hr-1 kg-1 (body weight)-1. The V (Rattus norvegicus [7]) was 32.87 ml 6hr-1 (kg of body weight)-1, the V (Rattus norvegicus [8]) was 24.94 ml 6hr-1 (kg of body weight)-1 and the “Urinary Na+” value (Rattus norvegicus [9]) was 0.16 m equiv. The V (Rattus norvegicus [10]) was 52 ml 6hr-1 (kg of body weight)-1, the Urine volume (Rattus norvegicus [11]) was 3.2 mL and the Cl- (Rattus norvegicus [12]) was 3.05 m equiv 6hr-1 kg-1 (body weight)-1. The V (Rattus norvegicus [13]) was 31.39 ml 6hr-1 (kg of body weight)-1, the K (Rattus norvegicus [14]) was 0.19 m equiv 6hr-1 kg-1 (body weight)-1 and the Urine volume (Rattus norvegicus [15]) was 1.78 mL. For the same compound, the Cl- (Rattus norvegicus [16]) was 2.8 m equiv 6hr-1 kg-1 (body weight)-1, the “Urinary Na+” value (Rattus norvegicus [17]) was 0.15 m equiv and the Na (Rattus norvegicus [18]) was 2.28 m equiv 6hr-1 kg-1 (body weight)-1. For the same compound, the V (Rattus norvegicus [19]) was 30.19 ml 6hr-1 (kg of body weight)-1, the Na (Rattus norvegicus [20]) was 2.61 m equiv 6hr-1 kg-1 (body weight)-1 and the Na (Rattus norvegicus [21]) was 2.42 m equiv 6hr-1 kg-1 (body weight)-1. The K (Rattus norvegicus [22]) was 0.18 m equiv 6hr-1 kg-1 (body weight)-1 and the K (Rattus norvegicus [23]) was 0.5 m equiv 6hr-1 kg-1 (body weight)-1.

From ChEMBL document CHEMBL1125330, “N-substituted pyrazino[2,3-c][1,2,6]thiadiazine 2,2-dioxides. A new class of diuretics” (J Med Chem, 1992)
